From ChEMBL document CHEMBL4622842, “Optimization and biological evaluation of imidazopyridine derivatives as a novel scaffold for γ-secretase modulators with oral efficacy against cognitive deficits in Alzheimer's disease model mice” (Bioorg Med Chem, 2020)
Activity calls are given as the source filed them. The calls are words filed in the database; no cut-off is given here.

Columns and labels:
Gamma-secretase = experiment: Inhibition of gamma-secretase in human SK-N-BE cells assessed as decrease in amyloid beta 42 production treated for 6 hrs by ELISA; type: cell-based
Method in brief: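 SK-N-BE(2) human neuroblastoma cells grown in RPMI1640 with 10% FBS and penicillin/streptomycin, plated in 96-well plates overnight, then exposed to a range of drug concentrations in 0.5% DMSO for 6 h. Medium Aβ1-42 was measured by sandwich ELISA (44A3 capture, biotin-82E1 detection, streptavidin-HRP, TMB). Total Aβ was measured by ELISA kit. Mean of two wells.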

Rattus norvegicus [1] = experiment: Reduction in amyloid beta 42 production in Sprague-Dawley rat brain at 30 mg/kg, po measured after 3 to 4 hrs by ELISA relative to control; type: functional
Method in brief: (§1)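 Nonfasted 6-week-old male SD rats (n = 4 or 5) given a single oral dose of 10 or 30 mg/kg in 0.5% (w/v) methylcellulose. Blood and brain were taken under isoflurane 3 h post-dose (4 h for some entries). Hippocampus was sonicated in 10 volumes of TBS pH 7.4 with protease inhibitors and spun at 100,000g, 4 °C, 1 h. Aβx-42 in supernatant and plasma measured by ELISA; Student's t-test vs vehicle.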

Rattus norvegicus [2] = experiment: Reduction in amyloid beta 42 production in Sprague-Dawley rat plasma at 30 mg/kg, po measured after 3 to 4 hrs by ELISA relative to control; type: functional; method in brief: as §1
[3] = Intrinsic clearance in rat liver microsomes at 0.2 uM incubated upto 45 mins by LC/MS-MS analysis; type: ADME, Microsome; conditions: for CLint scaled at 0.2 µM: liver microsomes
Method in brief: (§2)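 Test compound at 0.2 μM incubated at 37 °C with pooled rat or mouse liver microsomes (0.2 mg protein/mL), 1 mM NADPH and 0.1 mM EDTA in 100 mM Na+-K+ phosphate, pH 7.4. Samples taken at 0, 15, 30 and 45 min; compound/internal-standard peak areas measured by LC-MS/MS to calculate CLint (mL/min/kg). Mean of duplicate experiments.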

[4] = Intrinsic clearance in mouse liver microsomes at 0.2 uM incubated upto 45 mins by LC/MS-MS analysis; type: ADME, Microsome; method in brief: as §2
[5] = Drug concentration in plasma of Sprague-Dawley rat at 30 mg/kg, po measured after 3 hrs by LC/MS-MS analysis; type: ADME, organism-based
Method in brief: (§3)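 Nonfasted 6-week-old male SD rats (n = 2 or 3) received a single oral dose of 10 or 30 mg/kg as a suspension in 0.5% (w/v) methylcellulose. Plasma and brain were sampled 3 h post-dose, proteins were precipitated with acetonitrile, and drug was quantified by LC-MS/MS. Values are the mean of two or three rats. The brain/plasma ratio was taken from these concentrations.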

[6] = Drug concentration in brain of Sprague-Dawley rat at 30 mg/kg, po measured after 3 hrs by LC/MS-MS analysis; type: ADME, organism-based; conditions: in vivo; method in brief: as §3
[7] = Ratio of drug concentration in plasma of Sprague-Dawley rat at 30 mg/kg, po to IC50 of gamma-secretase in human SK-N-BE cells; type: ADME, organism-based; conditions: in vivo
[8] = Ratio of drug concentration in brain to blood of Sprague-Dawley rat at 30 mg/kg, po measured after 3 hrs by LC/MS-MS analysis; type: ADME, organism-based; conditions: brain and blood; method in brief: as §3
[9] = Ratio of drug concentration in brain of Sprague-Dawley rat at 30 mg/kg, po to IC50 of gamma-secretase in human SK-N-BE cells; type: ADME, organism-based; conditions: in vivo
Cytochrome P450 1A2 = biological target: T1, Cytochrome P450 1A2 (Homo sapiens, UniProt P05177); experiment: Inhibition of human recombinant CYP1A2 assessed as reduction in metabolite formation using CEC as substrate incubated for 20 mins by fluorescence assay; type: ADME
T1 sequence (P05177 whole entry): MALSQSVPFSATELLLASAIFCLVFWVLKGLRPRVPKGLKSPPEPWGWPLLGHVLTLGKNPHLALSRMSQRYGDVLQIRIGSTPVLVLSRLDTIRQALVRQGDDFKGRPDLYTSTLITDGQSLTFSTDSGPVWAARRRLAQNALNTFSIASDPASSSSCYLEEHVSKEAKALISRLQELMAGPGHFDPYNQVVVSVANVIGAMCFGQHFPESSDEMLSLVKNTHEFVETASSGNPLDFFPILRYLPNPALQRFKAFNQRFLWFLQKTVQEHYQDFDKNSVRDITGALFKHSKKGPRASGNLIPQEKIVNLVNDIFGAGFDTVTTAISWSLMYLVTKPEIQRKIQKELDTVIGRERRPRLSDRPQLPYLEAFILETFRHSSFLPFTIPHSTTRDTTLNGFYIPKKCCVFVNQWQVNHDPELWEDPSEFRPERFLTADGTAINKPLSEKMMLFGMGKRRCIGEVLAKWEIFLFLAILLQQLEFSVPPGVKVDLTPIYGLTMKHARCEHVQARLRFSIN
Method in brief: (§4)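 Recombinant human CYP with co-factors, fluorogenic substrate, potassium phosphate buffer pH 7.4 and test compound at 0.31–20 μM, incubated at 37 °C. Substrates and incubation times: CYP1A2, 5 μM CEC, 20 min; CYP2C9, 75 μM MFC, 30 min; CYP2C19, 25 μM CEC, 20 min; CYP2D6, AMMC, 20 min. Stopped with Tris base/acetonitrile; metabolite read by fluorescence. IC50 is the mean of duplicates.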

Cytochrome P450 2C9 = Cytochrome P450 2C9 (Homo sapiens, UniProt P11712); experiment: Inhibition of human recombinant CYP2C9 assessed as reduction in metabolite formation using MFC as substrate incubated for 30 mins by fluorescence assay; type: ADME; method in brief: as §4
Cytochrome P450 2C19 = Cytochrome P450 2C19 (Homo sapiens, UniProt P33261); experiment: Inhibition of human recombinant CYP2C19 assessed as reduction in metabolite formation using CEC as substrate incubated for 20 mins by fluorescence assay; type: ADME; method in brief: as §4
[10] = Drug concentration in brain of Sprague-Dawley rat at 10 mg/kg, po measured after 3 hrs by LC/MS-MS analysis; type: ADME, organism-based; conditions: in vivo; method in brief: as §3
[11] = Ratio of drug concentration in plasma of Sprague-Dawley rat at 10 mg/kg, po to IC50 of gamma-secretase in human SK-N-BE cells; type: ADME, organism-based; conditions: in vivo
Rattus norvegicus [12] = experiment: Reduction in amyloid beta 42 production in Sprague-Dawley rat brain at 10 mg/kg, po measured after 3 to 4 hrs by ELISA relative to control; type: functional; method in brief: as §1
CYP3A4 [13] = biological target: T2, CYP3A4 (Homo sapiens, UniProt P08684); experiment: Inhibition of CYP3A4 in human liver microsome assessed as enzyme residual activity pre-incubated for 30 min followed by midazolam addition incubated for 20 mins by LC-MS/MS analysis relative to control; type: ADME; conditions: liver microsomes, probe midazolam, read-out: INH
Method in brief: (§5)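 Human liver microsomes at 0.1 mg protein/mL with 1 mM NADPH, 0.1 mM EDTA, 100 mM Na+-K+ phosphate pH 7.4 and 5 μM test compound, preincubated 0 or 30 min at 37 °C. Started with 1.5 μM midazolam, run 20 min, stopped with 80% acetonitrile containing internal standard. Peak-area ratios with compound vs without gave residual activity; mean of duplicates.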

[14] = Drug concentration in plasma of Sprague-Dawley rat at 10 mg/kg, po measured after 3 hrs by LC/MS-MS analysis; type: ADME, organism-based; method in brief: as §3
Cytochrome P450 2D6 = Cytochrome P450 2D6 (Homo sapiens, UniProt P10635); experiment: Inhibition of human recombinant CYP2D6 assessed as reduction in metabolite formation using AMMC as substrate incubated for 20 mins by fluorescence assay; type: ADME; method in brief: as §4
CYP3A4 [15] = biological target: T2, CYP3A4; experiment: Inhibition of CYP3A4 in human liver microsome assessed as enzyme residual activity pre-incubated for 0 min followed by midazolam addition incubated for 20 mins by LC-MS/MS analysis relative to control; type: ADME; conditions: liver microsomes, probe midazolam, read-out: INH; method in brief: as §5
Rattus norvegicus [16] = experiment: Reduction in amyloid beta 42 production in Sprague-Dawley rat plasma at 10 mg/kg, po measured after 3 to 4 hrs by ELISA relative to control; type: functional; method in brief: as §1
[17] = Ratio of drug concentration in brain of Sprague-Dawley rat at 10 mg/kg, po to IC50 of gamma-secretase in human SK-N-BE cells; type: ADME, organism-based; conditions: in vivo
Mus musculus = experiment: Antialzheimer activity in transgenic Tg2576 mouse assessed as improvement of spatial memory impairment at 2 and 6 mg/kg, po administered daily for 8 weeks measured after 3 hrs on day 8 by Y-maze test; type: functional, organism-based; conditions: in the assay text read “8 days” for “8 weeks”
Method in brief: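 Female Tg2576 mice, 6 months old, nonfasted (n = 5 or 6), dosed orally once daily for 8 days at 0.6, 2.0, 6.0 or 20 mg/kg as a suspension in 0.5% methyl cellulose. Three hours after the day-8 dose, each mouse started at the end of one arm of a three-arm Y-maze and explored freely for 8 min. Spontaneous alternation was scored; animals with <10 total arm entries were excluded. Student's t-test vs vehicle.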

[18] = Ratio of drug concentration in brain to blood of Sprague-Dawley rat at 10 mg/kg, po measured after 3 hrs by LC/MS-MS analysis; type: ADME, organism-based; conditions: brain and blood; method in brief: as §3

T2 sequence (P08684 whole entry): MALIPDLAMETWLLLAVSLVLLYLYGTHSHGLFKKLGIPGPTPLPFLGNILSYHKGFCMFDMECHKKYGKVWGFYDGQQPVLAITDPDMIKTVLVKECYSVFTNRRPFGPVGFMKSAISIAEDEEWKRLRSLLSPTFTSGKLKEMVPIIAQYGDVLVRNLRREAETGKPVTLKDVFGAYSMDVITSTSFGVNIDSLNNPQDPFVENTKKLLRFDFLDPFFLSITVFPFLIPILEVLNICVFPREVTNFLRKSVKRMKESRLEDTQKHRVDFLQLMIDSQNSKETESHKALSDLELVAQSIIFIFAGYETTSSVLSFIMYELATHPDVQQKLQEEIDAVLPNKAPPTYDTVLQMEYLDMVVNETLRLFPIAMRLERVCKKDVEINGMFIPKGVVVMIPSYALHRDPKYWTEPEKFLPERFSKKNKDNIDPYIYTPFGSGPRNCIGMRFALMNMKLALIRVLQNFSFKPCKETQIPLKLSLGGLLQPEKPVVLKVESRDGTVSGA
Cytochrome P450 2D6, sequence (P10635 whole entry): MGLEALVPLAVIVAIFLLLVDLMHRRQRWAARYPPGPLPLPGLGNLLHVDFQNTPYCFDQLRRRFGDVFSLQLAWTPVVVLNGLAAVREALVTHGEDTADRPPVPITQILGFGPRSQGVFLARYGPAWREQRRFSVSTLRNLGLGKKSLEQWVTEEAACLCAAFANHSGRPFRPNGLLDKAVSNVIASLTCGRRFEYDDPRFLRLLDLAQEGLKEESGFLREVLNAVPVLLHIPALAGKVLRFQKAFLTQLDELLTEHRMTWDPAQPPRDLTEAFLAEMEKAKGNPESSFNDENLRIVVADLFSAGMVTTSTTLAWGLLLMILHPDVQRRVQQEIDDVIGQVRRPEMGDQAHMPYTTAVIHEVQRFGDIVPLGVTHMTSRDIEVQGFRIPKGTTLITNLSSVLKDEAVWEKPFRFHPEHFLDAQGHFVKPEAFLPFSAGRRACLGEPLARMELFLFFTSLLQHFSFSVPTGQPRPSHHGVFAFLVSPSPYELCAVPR
Cytochrome P450 2C19, sequence (P33261 whole entry): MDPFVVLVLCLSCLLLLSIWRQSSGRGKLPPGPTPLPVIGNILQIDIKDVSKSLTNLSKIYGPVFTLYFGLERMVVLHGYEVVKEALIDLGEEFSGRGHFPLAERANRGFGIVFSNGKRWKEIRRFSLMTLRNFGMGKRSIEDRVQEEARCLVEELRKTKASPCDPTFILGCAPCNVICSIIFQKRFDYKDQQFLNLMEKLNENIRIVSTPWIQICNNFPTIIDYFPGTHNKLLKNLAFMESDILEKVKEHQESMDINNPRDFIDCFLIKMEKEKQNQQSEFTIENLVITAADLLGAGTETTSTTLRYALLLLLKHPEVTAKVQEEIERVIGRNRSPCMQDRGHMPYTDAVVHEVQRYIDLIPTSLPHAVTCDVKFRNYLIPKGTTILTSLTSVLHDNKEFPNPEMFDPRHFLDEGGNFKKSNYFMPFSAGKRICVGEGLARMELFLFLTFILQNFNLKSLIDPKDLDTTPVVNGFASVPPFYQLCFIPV
Cytochrome P450 2C9, sequence (P11712 whole entry): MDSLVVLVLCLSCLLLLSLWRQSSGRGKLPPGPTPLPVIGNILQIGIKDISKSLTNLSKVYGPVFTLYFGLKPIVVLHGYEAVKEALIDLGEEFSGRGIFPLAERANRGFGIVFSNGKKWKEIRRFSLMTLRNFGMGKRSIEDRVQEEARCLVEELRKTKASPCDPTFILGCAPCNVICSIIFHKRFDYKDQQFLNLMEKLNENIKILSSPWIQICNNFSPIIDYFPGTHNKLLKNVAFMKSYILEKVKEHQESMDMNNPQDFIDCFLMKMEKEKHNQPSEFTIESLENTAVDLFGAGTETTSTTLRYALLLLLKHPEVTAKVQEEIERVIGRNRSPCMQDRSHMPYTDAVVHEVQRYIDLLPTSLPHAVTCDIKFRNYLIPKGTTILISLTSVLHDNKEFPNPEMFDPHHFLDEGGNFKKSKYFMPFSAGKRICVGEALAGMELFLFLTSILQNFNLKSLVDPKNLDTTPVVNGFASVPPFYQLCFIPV

SMILES	IC50 (Gamma-secretase)	CLint scaled at 0.2 µM [3]	inhibition in vivo at 30 mg/kg (Rattus norvegicus [1])	inhibition in vivo at 30 mg/kg (Rattus norvegicus [2])	other results
CCn1sc2cc(-c3c(C)nc4c(OCc5ccc(-c6ccc(F)cc6)cc5)cccn34)ccc2c1=O	> 2000 nM				
CCNC(=O)c1ccc(-c2c(C)nc3c(OCc4ccc(-c5ccccc5)cc4)cccn23)cn1.Cl		835 mL/min/kg	13%	28%	CLint scaled at 0.2 µM [4]: 227 mL/min/kg; concentration at 3 h [5]: 6.8 µM; Ct [6]: 2.1 nmol/g; Ratio [7]: 75; Kp at 3 h [8]: 0.3; Ratio [9]: 23
CCNC(=O)c1ccc(-c2c(C)nc3c(OCc4ccc(-c5cccc(F)c5)cc4)cccn23)cn1	99 nM	307 mL/min/kg	22%	42%	
CCNC(=O)c1ccc(-c2c(C)nc3c(OCc4ccc(-c5ccccc5F)cc4)cccn23)cn1	220 nM	> 1000 mL/min/kg			
CCn1[nH]c2cc(-c3c(C)nc4c(OCc5ccc(-c6ccc(F)cc6)cc5)cccn34)ccc2c1=O	390 nM				
CCn1c(=O)c2ccc(-c3c(C)nc4c(OCc5ccc(-c6ccc(F)cc6)cc5)cccn34)cc2n1C	> 2000 nM				
CCNC(=O)c1ccc(-c2c(C)nc3c(OCc4ccc(-c5ccccc5C(F)(F)F)cc4)cccn23)cn1	180 nM	790 mL/min/kg			
CCNC(=O)c1ccc(-c2c(C)nc3c(OCc4ccc(-c5ccc(C(F)(F)F)cc5)cc4)cccn23)cn1.Cl	210 nM		4%	40%	CLH ([3]; microsomes, 0.75 h, 0.2 µM): Stable

The remaining compounds from weak to strong by IC50 (Gamma-secretase), led by results:

IC50 (Gamma-secretase)	CLint scaled at 0.2 µM [3]	SMILES	inhibition in vivo at 30 mg/kg (Rattus norvegicus [1])	inhibition in vivo at 30 mg/kg (Rattus norvegicus [2])	other results
92 nM	345 mL/min/kg	CCN1Cc2cc(-c3c(C)nc4c(OCc5ccc(-c6ccc(F)cc6)cc5)cccn34)ccc2C1=O	10%	59%	
90 nM	214 mL/min/kg	CCn1oc2cc(-c3c(C)nc4c(OCc5ccc(-c6ccc(F)cc6)cc5)cccn34)ccc2c1=O	20%	63%	
75 nM	221 mL/min/kg	CCNC(=O)c1ccc(-c2c(C)nc3c(OCc4ccc(-c5ccc(F)cc5)cc4)cccn23)cn1	22%	43%	
69 nM	167 mL/min/kg	Cc1nc2c(OCc3ccc(-c4ccc(F)cc4)cc3)cccn2c1-c1ccc2c(=O)n(C)oc2c1.Cl	29%	81%	concentration at 3 h [5]: 21 µM; Ct [6]: 5.6 nmol/g; Ratio [7]: 304; Kp at 3 h [8]: 0.27; Ratio [9]: 81
61 nM	38 mL/min/kg	CCNC(=O)c1ccc(-c2c(C)nc3c(OCc4ccc(-c5cccc(C(F)(F)F)c5)cc4)cccn23)cn1	15%	62%	
37 nM	147 mL/min/kg	CNC(=O)c1ccc(-c2c(C)nc3c(OCc4ccc(-c5ccc(F)cc5)cc4)cccn23)cn1.Cl	40%	68%	concentration at 3 h [5]: 17 µM; Ct [6]: 7.1 nmol/g; Ratio [7]: 446; Kp at 3 h [8]: 0.44; Ratio [9]: 193
29 nM	115 mL/min/kg	CNC(=O)c1ccc(-c2c(C)nc3c(OCc4ccc(-c5ccc(F)cc5)cc4F)cccn23)cn1.Cl	42%	77%	IC50 (Cytochrome P450 1A2): > 10000 nM; IC50 (Cytochrome P450 2C9): > 10000 nM; IC50 (Cytochrome P450 2C19): > 10000 nM; concentration at 3 h [5]: 16 µM; Ct [10]: 1.5 nmol/g; Ratio [11]: 196; inhibition in vivo at 10 mg/kg (Rattus norvegicus [12]): 23%; activity at 20 min (CYP3A4 [13]): 104%; Ct [6]: 3.5 nmol/g; concentration at 3 h [14]: 5.7 µM; IC50 (Cytochrome P450 2D6): > 10000 nM; activity at 20 min (CYP3A4 [15]): 109%; Ratio [7]: 561; inhibition in vivo at 10 mg/kg (Rattus norvegicus [16]): 63%; Ratio [17]: 51; Activity (Mus musculus): Active; Kp at 3 h [8]: 0.23; Ratio [9]: 121; Kp at 3 h [18]: 0.27
